Reference: ChEMBL document CHEMBL5724801, “EUbOPEN Chemogenomics Library - Multiplex” (2024)
Where “and” joins values, the source holds several entries; their conditions need not be identical. Identical values can stand only once.

Tested on: HEK-293T
Assay: Multiplex assay against HEK293T
Format: toxicity, cell-based
Conditions: human
Method in brief: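 Tubulin, mitochondrial-mass and membrane-permeability phenotypes are per cents of healthy-nucleus cells. Cells were gated by CellPathfinder machine learning into Hoechst high-intensity objects or normal cells, normal cells into healthy, pyknosed or fragmented nuclei, and pyknosed cells into mitotic or apoptotic. Before that, live cells stained at seeding with Hoechst33342, BioTracker Green Microtubule Cytoskeleton Dye, MitoTracker Red and Annexin V Alexa Fluor 680 were imaged on a CQ1 microscope at 37°C and 5% CO2 after compound addition.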

[1] = 12 h, 1 µM, compound concentration 1 uM
[2] = 12 h, 10 µM, compound concentration 10 uM
[3] = 24 h, 1 µM, compound concentration 1 uM
[4] = 24 h, 10 µM, compound concentration 10 uM
[5] = 48 h, 1 µM, compound concentration 1 uM
[6] = 48 h, 10 µM, compound concentration 10 uM

Cc1cc(C(C#N)c2ccc(Cl)cc2)c(Cl)cc1NC(=O)c1cc(I)cc(I)c1O (stereo not drawn) [CLOSANTEL]
Population Apoptotic (%) [1]: 6.57% and 5.41% | Population Fragmented Nuclei (%) [1]: 3.34% and 0.56% | Population Hoechst High Intensity Objects (%) [1]: 0% | Population Membrane Permeable-Phenotype (%) [1]: 1.66% and 0% | Population Mitotic Cells (%) [1]: 93.43% and 94.59% | Population Normal (%) [1]: 100% | Population Pyknosed Nuclei (%) [1]: 41.64% and 82.22% | Total Cell Count [1]: 329 and 180 | Population Apoptotic (%) [2]: 9.49% and 11.94% | Population Fragmented Nuclei (%) [2]: 1.44% and 2.52% | Population Hoechst High Intensity Objects (%) [2]: 0.29% and 0% | Population Membrane Permeable-Phenotype (%) [2]: 0% | Population Mitotic Cells (%) [2]: 90.51% and 88.06% | Population Normal (%) [2]: 99.71% and 100% | Population Pyknosed Nuclei (%) [2]: 39.37% and 84.28% | Total Cell Count [2]: 349 and 159 | Population Apoptotic (%) [3]: 9.09% and 12.78% | Population Fragmented Nuclei (%) [3]: 2.28% and 0.53% | Population Healthy Nuclei (%) [3]: 72.62% and 29.1% | Population Hoechst High Intensity Objects (%) [3]: 0.19% and 0% | Population Membrane Permeable-Phenotype (%) [3]: 1.05% and 0% | Population Mitochondria Different-Phenotype (%) [3]: 12.3% and 16.36% | Population Mitotic Cells (%) [3]: 90.91% and 87.22% | Population Normal (%) [3]: 99.81% and 100% | Population Pyknosed Nuclei (%) [3]: 25.1% and 70.37% | Population Tubulin-Different-Phenotype (%) [3]: 11.78% and 10.91% | Total Cell Count [3]: 527 and 189 | Population Apoptotic (%) [4]: 21.1% and 18.35% | Population Fragmented Nuclei (%) [4]: 2.28% and 2.25% | Population Healthy Nuclei (%) [4]: 75.1% and 36.52% | Population Hoechst High Intensity Objects (%) [4]: 0.21% and 2.73% | Population Membrane Permeable-Phenotype (%) [4]: 0.83% and 1.54% | Population Mitochondria Different-Phenotype (%) [4]: 12.15% and 7.69% | Population Mitotic Cells (%) [4]: 78.9% and 81.65% | Population Normal (%) [4]: 99.79% and 97.27% | Population Pyknosed Nuclei (%) [4]: 22.61% and 61.24% | Population Tubulin-Different-Phenotype (%) [4]: 3.04% and 9.23% | Total Cell Count [4]: 483 and 183 | Population Apoptotic (%) [5]: 9.63% and 18.42% | Population Fragmented Nuclei (%) [5]: 3.24% and 1.21% | Population Healthy Nuclei (%) [5]: 87.05% and 68.15% | Population Hoechst High Intensity Objects (%) [5]: 0% and 0.8% | Population Membrane Permeable-Phenotype (%) [5]: 4.96% and 1.78% | Population Mitochondria Different-Phenotype (%) [5]: 11.57% and 23.67% | Population Mitotic Cells (%) [5]: 90.37% and 81.58% | Population Normal (%) [5]: 100% and 99.2% | Population Fragmented Nuclei (%) [6]: 2.8% and 1.44% | Population Healthy Nuclei (%) [6]: 87.9% and 66.19% | Population Hoechst High Intensity Objects (%) [6]: 0.07% and 0% | Population Membrane Permeable-Phenotype (%) [6]: 1.34% and 0.54% | Population Mitochondria Different-Phenotype (%) [6]: 8.23% and 21.74% | Population Mitotic Cells (%) [6]: 96.03% and 80% | Population Normal (%) [6]: 99.93% and 100%

Cl.Cl.OCCOCCN1CCN(C(c2ccccc2)c2ccc(Cl)cc2)CC1 (stereo not drawn) [HYDROXYZINE HYDROCHLORIDE]
Population Apoptotic (%) [1]: 34% and 70% | Population Fragmented Nuclei (%) [1]: 7% and 5% | Population Healthy Nuclei (%) [1]: 79% and 84% | Population Hoechst High Intensity Objects (%) [1]: 6% and 9% | Population Membrane Permeable-Phenotype (%) [1]: 0% | Population Mitochondria Different-Phenotype (%) [1]: 48% and 58% | Population Mitotic Cells (%) [1]: 66% and 29% | Population Normal (%) [1]: 93% and 90% | Population Pyknosed Nuclei (%) [1]: 13% and 9% | Population Tubulin-Different-Phenotype (%) [1]: 24% and 28% | Total Cell Count [1]: 394 and 362 | Population Apoptotic (%) [2]: 49% and 68% | Population Fragmented Nuclei (%) [2]: 8% and 6% | Population Healthy Nuclei (%) [2]: 71% and 73% | Population Hoechst High Intensity Objects (%) [2]: 11% and 19% | Population Membrane Permeable-Phenotype (%) [2]: 0% and 1% | Population Mitochondria Different-Phenotype (%) [2]: 71% and 83% | Population Mitotic Cells (%) [2]: 50% and 31% | Population Normal (%) [2]: 88% and 80% | Population Pyknosed Nuclei (%) [2]: 19% and 20% | Population Tubulin-Different-Phenotype (%) [2]: 65% and 59% | Total Cell Count [2]: 354 and 327 | Population Apoptotic (%) [3]: 22% and 43% | Population Fragmented Nuclei (%) [3]: 10% and 11% | Population Healthy Nuclei (%) [3]: 78% | Population Membrane Permeable-Phenotype (%) [3]: 0% | Population Mitochondria Different-Phenotype (%) [3]: 34% and 41% | Population Mitotic Cells (%) [3]: 77% and 56% | Population Normal (%) [3]: 97% and 86% | Population Pyknosed Nuclei (%) [3]: 11% and 9% | Population Tubulin-Different-Phenotype (%) [3]: 22% and 17% | Total Cell Count [3]: 566 and 481 | Population Apoptotic (%) [4]: 29% and 59% | Population Fragmented Nuclei (%) [4]: 10% and 8% | Population Healthy Nuclei (%) [4]: 74% and 71% | Population Hoechst High Intensity Objects (%) [4]: 8% and 22% | Population Membrane Permeable-Phenotype (%) [4]: 0% | Population Mitochondria Different-Phenotype (%) [4]: 55% and 72% | Population Mitotic Cells (%) [4]: 70% and 40% | Population Normal (%) [4]: 91% and 77% | Population Pyknosed Nuclei (%) [4]: 15% and 19% | Population Tubulin-Different-Phenotype (%) [4]: 49% and 43% | Total Cell Count [4]: 472 and 383 | Population Apoptotic (%) [5]: 23% and 46% | Population Fragmented Nuclei (%) [5]: 14% | Population Healthy Nuclei (%) [5]: 79% | Population Hoechst High Intensity Objects (%) [5]: 1% and 3% | Population Membrane Permeable-Phenotype (%) [5]: 1% and 0% | Population Mitochondria Different-Phenotype (%) [5]: 19% | Population Mitotic Cells (%) [5]: 76% and 53% | Population Normal (%) [5]: 98% and 96% | Population Pyknosed Nuclei (%) [5]: 5% and 6% | Population Tubulin-Different-Phenotype (%) [5]: 14% and 12% | Total Cell Count [5]: 932 and 676 | Population Apoptotic (%) [6]: 38% and 60% | Population Fragmented Nuclei (%) [6]: 14% and 15% | Population Healthy Nuclei (%) [6]: 76% and 72% | Population Hoechst High Intensity Objects (%) [6]: 6% and 16% | Population Membrane Permeable-Phenotype (%) [6]: 0% | Population Mitochondria Different-Phenotype (%) [6]: 45% and 53% | Population Mitotic Cells (%) [6]: 61% and 40% | Population Normal (%) [6]: 93% and 83% | Population Pyknosed Nuclei (%) [6]: 9% and 12% | Population Tubulin-Different-Phenotype (%) [6]: 35% | Total Cell Count [6]: 627 and 539
